{
  "source": "paper PMC11814085",
  "about": "(Scientific Reports, 2025)",
  "key": {"[1]": {"system": "TNBC cell lines and LSECs", "experiment": "GR analysis, comparison across cell lines/type", "type": "cell-based"}, "[2]": {"system": "TNBC cancer cell lines and LSEC", "experiment": "Cellular partitioning and in vitro therapeutic index across cell lines/type", "type": "in vitro ADME", "settings": "range over cancer cell lines"}, "MDA-MB-468 cells": {"system": "MDA-MB-468 cells", "experiment": "CTG assay in presence and absence of P-gp inhibitor", "type": "cell-based", "in_short": "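MDA-MB-468 cells were seeded at their pre-optimized density and allowed to adhere for 24 h. They were then exposed continuously to 0–200nM test compound for 3 days, in parallel with and without 0.6 µM zosuquidar (P-gp inhibitor). Read-out was CellTiter-Glo 2.0 cellular ATP.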"}, "MDA-MB-468": {"system": "MDA-MB-468", "experiment": "Live cell imaging of growth, fluorescent nuclear marker", "type": "cell-based", "settings": "MDA-MB-468, highest doses", "in_short": "(§1)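 Cells were transfected with a red fluorescent nuclear marker. Growth in the presence of test compound was followed longitudinally by live-cell imaging of nuclei, as a check independent of the CellTiter-Glo endpoint.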"}, "HCC1937": {"system": "HCC1937", "experiment": "Live cell imaging of growth, fluorescent nuclear marker", "type": "cell-based", "in_short": "as §1"}, "tubulin": {"system": "tubulin", "settings": "cell free system; cited from earlier work"}, "P-gp": {"system": "P-gp", "settings": "read-out: P-gp inhibition Ki; cited from earlier work"}},
  "note": "Square brackets hold non-standard residues; d marks the D form. Peptide text beside a SMILES is read from it. * marks the point of attachment. Dolaproine = CO[C@@H]([C@@H]1CCCN1)[C@@H](C)C(=O)O; Dil = CC[C@H](C)[C@H](NC)[C@@H](CC(=O)O)OC; Doe = c1ccc(C[C@H](N*)c2nccs2)cc1; X1 = C[C@@H](N*)[C@@H](O)c1ccccc1; NMeV = CN[C@H](C(=O)O)C(C)C",
  "data": [
    {"smiles": "CC[C@H](C)[C@@H]([C@@H](CC(=O)N1CCC[C@H]1[C@H](OC)[C@@H](C)C(=O)N[C@H](C)[C@@H](O)c1ccccc1)OC)N(C)C(=O)[C@@H](NC(=O)[C@@H](NC)C(C)C)C(C)C", "note": "[MMAE, Monomethyl auristatin E] (H-[NMeV]V[Dil][Dolaproine]-X1)", "values": [
      {"measurement": "GR50 in LSECs, fold higher than in cancer cell lines", "setting": "[1]; media GR50, LSECs versus cancer cell lines", "value": "3-21 x"},
      {"measurement": "in vitro therapeutic index (TI), ratio of intracellular GR50 in LSEC to that in the cancer cell lines", "setting": "[2]", "value": "3-60 x"},
      {"measurement": "dose response in presence and absence of P-gp efflux pump inhibitor", "setting": "MDA-MB-468 cells; MDA-MB-468, with and without 0.6 µM Zosuquidar", "value": "nearly identical dose response"},
      {"measurement": "cell growth in live cell imaging", "setting": "MDA-MB-468", "value": "completely inhibited"},
      {"measurement": "cell growth in live cell imaging", "setting": "HCC1937", "value": "only marginal inhibition"}
    ]},
    {"smiles": "CC[C@H](C)[C@@H]([C@@H](CC(=O)N1CCC[C@H]1[C@H](OC)[C@@H](C)C(=O)N[C@@H](Cc1ccccc1)C(=O)O)OC)N(C)C(=O)[C@@H](NC(=O)[C@@H](NC)C(C)C)C(C)C", "note": "[MMAF, monomethyl auristatin F] (H-[NMeV]V[Dil][Dolaproine]F-OH)", "values": [
      {"measurement": "tubulin binding affinity, fold better than MMAE", "setting": "tubulin", "value": "~ 5 x"}
    ]},
    {"smiles": "O[C@@H](COc1cccc2ncccc12)CN1CCN([C@@H]2c3ccccc3[C@@H]3[C@H](c4ccccc42)C3(F)F)CC1", "note": "[Zosuquidar]", "values": [
      {"measurement": "effect of P-gp inhibitor by itself on cell growth", "setting": "MDA-MB-468 cells; auristatin free MDA-MB-468 cells, 0.6 µM", "value": "did not have undesired effect on cell growth"},
      {"measurement": "Ki", "setting": "P-gp", "value": 60, "unit": "nM"}
    ]},
    {"smiles": "CC[C@H](C)[C@@H]([C@@H](CC(=O)N1CCC[C@H]1[C@H](OC)[C@@H](C)C(=O)N[C@@H](Cc1ccccc1)c1nccs1)OC)N(C)C(=O)[C@@H](NC(=O)[C@@H](NC)C(C)C)C(C)C", "note": "[MMAD, Monomethyl auristatin D] (H-[NMeV]V[Dil][Dolaproine]-Doe)", "values": [
      {"measurement": "GR50, fold lower than MMAE", "setting": "[1]; media GR50, across cell lines/type", "value": "6-31 x"},
      {"measurement": "in vitro therapeutic index (TI), ratio of intracellular GR50 in LSEC to that in the cancer cell lines", "setting": "[2]", "value": "12–244 x"}
    ]}
  ]
}
